Sampled rows, rich in hits. Any-hit rate of the full collection: about 2.8%.
PAFAH1B2 inh = PAFAH1B2 (human) inhibition; P68402; recombinant PAFAH1B2, FP-rhodamine activity probe, fluorescence polarization; inhibition, % at 3.39 µM; 340,000 tested, 1.2% active; AID 492953;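 active means inhibition above the mean of all tested compounds plus 3 SD, cut at about 24% in these data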;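 further: 0% = enzyme with DMSO and 100% = wells lacking PAFAH1B2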
Target sequence (P68402 whole entry, looked up): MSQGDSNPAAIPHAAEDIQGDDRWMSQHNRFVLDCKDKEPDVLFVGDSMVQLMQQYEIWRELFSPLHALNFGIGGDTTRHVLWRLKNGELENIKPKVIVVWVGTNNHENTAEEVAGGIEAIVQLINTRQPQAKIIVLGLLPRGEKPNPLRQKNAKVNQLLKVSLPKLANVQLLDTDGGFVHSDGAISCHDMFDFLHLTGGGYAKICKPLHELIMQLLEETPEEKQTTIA
HTRA1 inhibitor = HTRA1 (human) protease inhibition | 340,000 tested, 0.5% active | inhibition, % at 5.96 µM | Q92743 | recombinant HTRA1, FP-rhodamine activity-based probe, fluorescence polarization; in the data active means inhibition above about 36%;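 further: 0% = enzyme with DMSO and 100% = wells lacking enzyme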
PAFAH1B3 inh = inhibitors of human PAFAH1B3. recombinant PAFAH1B3, FP-rhodamine probe, fluorescence polarization. inhibition, % at 3.39 µM. 340,000 tested, 0.28% active;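 active means inhibition above the screen-wide average of all tested compounds plus 3 SD, cut at about 25% in these data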;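 further: 0% = enzyme with DMSO only and 100% = wells lacking PAFAH1B3 protein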
Target sequence (Q15102 whole entry, looked up): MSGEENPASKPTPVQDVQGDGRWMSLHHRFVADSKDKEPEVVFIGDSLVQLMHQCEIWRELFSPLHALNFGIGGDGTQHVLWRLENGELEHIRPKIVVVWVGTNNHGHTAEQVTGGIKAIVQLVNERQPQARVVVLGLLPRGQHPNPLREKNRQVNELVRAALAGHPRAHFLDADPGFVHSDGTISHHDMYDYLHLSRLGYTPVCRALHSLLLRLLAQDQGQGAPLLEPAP
mABHD4 FP = inhibits mouse alpha/beta hydrolase domain 4; Q8VD66; purified mABHD4, FP-Rh probe fluorescence polarization; inhibition, % at 8.92 µM; 370,000 tested, 0.54% active;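 active means inhibition exceeding the mean over every tested compound plus 3 SD, cut at about 30% in these data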;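 further: 0% = plate median of compound wells and 100% = S159A mutant with DMSO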
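Doses – 8.92 µM, single dose · Material – wild-type mouse ABHD4 protein · Replication – single well per compound (singlicate) · Measure – percent inhibition of probe binding, normalized to plate controls · Schedule – 45 min compound pre-incubation plus 60 min probe step, 25 °C · Detection – fluorescence polarization with parallel and perpendicular emission, 525/598 nm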
PAFAH2 FP inh = inhibitors of human PAFAH2; Q99487; recombinant PAFAH2, FP-rhodamine activity probe, fluorescence polarization; inhibition, % at 3.39 µM; 340,000 tested, 0.99% active;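 active means inhibition above the mean over all tested compounds plus 3 SD, cut at about 30% in these data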;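 further: inhibitors block probe labeling of enzyme so polarization drops; 0% = enzyme with DMSO and 100% = wells lacking PAFAH2 protein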
pPAFAH inh = inhibitors of human plasma PAF acetylhydrolase (pPAFAH) | recombinant pPAFAH, FP-rhodamine probe fluorescence polarization | inhibition, % at 3.39 µM | 330,000 tested, 1.5% active;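 active means inhibition above the mean inhibition across the screen plus 3 SD, cut at about 25% in these data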;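 further: inhibitors block binding of the rhodamine activity-based probe so polarization drops; 0% = enzyme with DMSO and 100% = wells lacking pPAFAH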
Starred values were filed as active, the others as inactive; . = no result given.

SMILES | PAFAH1B2 inh | HTRA1 inhibitor | PAFAH1B3 inh | mABHD4 FP | PAFAH2 FP inh | pPAFAH inh
Cc1cc(C)c(NC(=O)COC(=O)c2ccc([N+](=O)[O-])s2)c(C)c1 | 5.6 | 12.9 | 13.2 | -4.6 | 20.1 | 1.3
O=C1N2Cc3ccccc3C2CS(=O)(=O)N1CCc1ccccc1 (stereo not drawn) | . | . | . | -1.5 | . | .
FC(F)(F)c1ccc(Cn2ccc3ccc(-c4ccc5ccn(Cc6ccccc6)c5c4)cc32)cc1 | . | . | . | 16.9 | . | .
CC1=C(C(=O)OCCc2ccccc2)C(c2ccsc2)NC(=O)N1C (stereo not drawn) | 67.6* | -1.1 | -7.0 | -4.9 | 1.7 | 28.3*
COc1ccc(N2CCN(C(=O)CCNC(=O)c3ccc(C(C)(C)C)cc3)CC2)cc1 | 64.3* | 3.2 | -1.6 | 2.9 | 0.6 | 9.3
CCCC[C@H](C(=O)N(CC)c1ccccc1)[C@@H](O)c1ccc(C(C)=O)cc1 | . | . | . | 5.6 | . | .
COCCCN1C(=O)[C@H](CC(=O)NCc2cccs2)[C@]2(C(=O)OC)CCCCC=C12 | . | . | . | 5.0 | . | .
Cc1cccc(-n2nc3c(c2NC(=O)c2ccco2)CSC3)c1C | -5.6 | -26.1 | 1.0 | -15.5 | 9.8 | 30.9*
CC(C)CN1C(=O)C[C@@]2(C(=O)N(C)c3ccc(NS(=O)(=O)c4ccc(F)cc4)cc32)C1c1ccccc1 (stereo partly drawn) | . | . | . | 5.9 | . | .
COc1ccc([C@@H]2CC=C(C(=O)O)[C@H](c3ccc(Br)cc3)N2S(=O)(=O)c2ccc(C)cc2)cc1OC | 17.7 | 2.6 | 9.9 | 9.0 | 3.5 | 5.8
O=C(NCc1ccccc1)C12CC3CC(CC(Br)(C3)C1)C2 | 34.7* | -3.1 | 12.9 | 5.2 | -9.8 | 5.9
S=C(Nc1ccc(Cl)c(Cl)c1)NC1CCCCC1 | 0.9 | -18.0 | 0.5 | . | -14.7 | -0.2
CC(=O)N1CCN(C(=O)c2ccc(Cl)c(S(=O)(=O)N3CCc4ccccc43)c2)CC1 | 1.3 | -0.3 | -5.9 | -0.2 | -2.6 | 4.8
O=S(=O)(c1ccc(Cl)cc1)N1CCCC1c1nc2ccccc2s1 (stereo not drawn) | 6.6 | -20.7 | -0.6 | -1.3 | -1.2 | 30.3*
Cc1nc(S/C(=C/c2ccc(-c3ccc(Cl)cc3)o2)C(=O)O)n[nH]1 | 9.1 | -4.5 | 5.3 | 7.3 | 19.1 | 10.8
CC(O)CNc1nc2ccccc2n1CC(=O)NCCc1ccc(Cl)cc1 (stereo not drawn) | 27.6* | 3.7 | 1.1 | 2.2 | -0.3 | 4.0
O=c1c2ccccc2nc2n1C(CSCc1ccc(Cl)cc1Cl)CS2 (stereo not drawn) | 39.3* | 6.3 | 9.9 | 5.8 | 11.5 | 3.6
CSC1=NSC2=NC(=O)/C(=C/c3coc4ccc(O)cc4c3=O)C(=N)N12 | 18.4 | 16.8 | 10.8 | -12.4 | 12.3 | 29.5*
CCC(=O)Nc1nc(C)c(-c2csc(Nc3cccc(O)c3)n2)s1 | 10.3 | 12.3 | 11.7 | -2.8 | 12.9 | 32.1*
O=C(NNC(=O)c1cc2ccccc2cc1O)c1cccs1 | 6.7 | 13.9 | 13.6 | 9.7 | 25.1 | 7.9
O=S(=O)(O)c1cc(O)c2ccc(Nc3ccccc3)cc2c1 | 22.4 | 21.1 | 42.5* | 63.2* | 65.8* | .
CCCC(=O)Oc1ccc(N(C(=O)CCC)S(=O)(=O)c2cccs2)cc1 | 6.0 | -2.4 | 1.3 | -16.3 | 3.9 | 30.3*
COc1ccc(-c2nn(-c3ccccc3)cc2C2CC(c3cccs3)=NN2C(=O)CCCC(=O)O)cc1 (stereo not drawn) | 3.5 | -3.0 | 5.8 | 7.5 | -13.1 | 7.3
Cc1noc(NS(=O)(=O)c2ccc(NC(=O)CSc3ncccn3)cc2)c1C | -2.4 | -1.1 | 3.1 | 2.0 | -0.7 | 8.6
Cc1cccc(NS(=O)(=O)c2cccc(C(=O)NCC(c3ccco3)N3CCCCC3)c2)c1 (stereo not drawn) | -0.4 | -8.6 | -4.3 | -20.7 | -3.4 | 32.7*
COCCCN1C(=O)[C@H](CC(=O)N2CCSCC2)[C@]2(C(=O)OC)CCCCC=C12 | . | . | . | 4.5 | . | .
Cc1ccc(C2SCC(=O)N2Cc2ccccc2)cc1 (stereo not drawn) | 28.6* | -2.0 | 5.0 | 0.0 | 5.8 | 3.3
CN(C(=O)c1ccccc1OCC(=O)Nc1ccc(Br)cc1)c1ccccc1 | . | . | . | -11.2 | . | .
c1ccc(-c2nnc3sc(C4CCCCC4)nn23)cc1 | . | . | . | 0.9 | . | .

Screening data: PubChem, The Scripps Research Institute Molecular Screening Center
